Assay [1] is described as follows: caspase activation in Flag-A1-IRES-BIM MEFs, dose response, orthogonal assay for A1 inhibitor project, cell-based, Flag-A1-IRES-BIM MEF, luminescence, dry powder, set 3 (AID 504409). The note with it: MEF Flag-A1-IRES-BIM, caspase-Glo luminescence, 3 h; at 35 µM (top of the series). The method in brief:
(§1)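 Read-out: caspase activation / Assay system: MEFs carrying Flag-A1-IRES-BIM construct / Buffer or medium: RPMI-1640 growth medium plus 10% heat-inactivated FBS / Measured by: CaspaseGlo luminescence / Schedule: 3 h exposure (37 °C, 5% CO2), 1 h room-temperature detection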

Assay [2] relates to MEF Flag-A1-IRES-BIM, caspase-Glo luminescence, 3 h. Described as above. The method in brief: as §1

Inconclusive results are not listed. Calls of active or inactive are those of the source.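 The calls were made as follows: active = fitted curve reaches caspase activation of 10% of the positive control signal in every replicate test; inconclusive = tests disagree, or a test had a flat mid-level or poor fit; inactive = every replicate test called inactive.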

`CCn1c(=O)c([N+](=O)[O-])c(Sc2ccc(C)cc2)c2ccccc21`: the caspase activation in assay [1] was 1.63% (inactive).

As to `Cn1c(=O)c([N+](=O)[O-])c(Sc2ccccn2)c2ccccc21`, in assay [2], the AC10 was 3 µM.

For the molecule `Cn1c(=O)c([N+](=O)[O-])c(Cl)c2ccccc21`, in assay [2], the AC10 was 1.84 µM.

As to `CC1(C)CCC(c2ccc(Cl)cc2)=C(CN2CCN(c3ccc(C(=O)NS(=O)(=O)c4ccc(N[C@H](CCN5CCOCC5)CSc5ccccc5)c(S(=O)(=O)C(F)(F)F)c4)cc3)CC2)C1`, the AC10 in assay [2] was 0.689 µM.

Turning to `COCCn1c(=O)c(Sc2ccc(C)cc2)c(Sc2ccc(C)cc2)c2ccccc21`, in assay [1], the caspase activation is -0.209% (inactive).

On to `COCCn1c(=O)c([N+](=O)[O-])c(Cl)c2ccccc21`, for which the AC10 in assay [2] is 1.46 µM.

For the molecule `COc1nc2ccccc2c(Sc2ccc(C)cc2)c1[N+](=O)[O-]`, in assay [1], the caspase activation is 2.16% (inactive).

In the case of `CCn1c(=O)c([N+](=O)[O-])c(Cl)c2ccccc21`, in assay [2], the AC10 is 1.49 µM.

On to `Cc1ccc(Sc2c(Sc3ccc(C)cc3)c3ccccc3n(Cc3ccccc3)c2=O)cc1`, for which the caspase activation in assay [1] was -0.908% (inactive).

Regarding `Cn1c(=O)c([N+](=O)[O-])c(S(C)(=O)=O)c2ccccc21`, the AC10 in assay [2] is 3.06 µM.

Consider `COc1ccc(N2CCN(c3nc(NCCc4ccc(OC)c(OC)c4)nc(N4CCOCC4)n3)CC2)cc1`, for which, in assay [1], the caspase activation was 0.186% (inactive).

As to `COc1ccc(CCNc2nc(N3CCCC3)nc(N3CCCC3)n2)cc1OC`, in assay [1], the caspase activation was -0.336% (inactive).

Regarding `O=c1[nH]c2ccccc2c(O)c1[N+](=O)[O-]`, the caspase activation in assay [1] was 0.941% (inactive).

For the molecule `Cn1c(=O)c(Sc2ccccn2)c(Sc2ccccn2)c2ccccc21`, the caspase activation in assay [1] was 1.87% (inactive).

Turning to `O=C(COc1ccc(Cl)cc1Cl)NNc1nc(N2CCOCC2)nc(N2CCOCC2)n1`, the caspase activation in assay [1] was -1.06% (inactive).

`Cc1ccc(S(=O)(=O)c2c([N+](=O)[O-])c(=O)n(C)c3ccccc23)cc1`: in assay [2], the AC10 is 4.11 µM.

With `COc1c([N+](=O)[O-])c(=O)n(C)c2ccccc12`, in assay [1], the caspase activation is 1.51% (inactive).

Regarding `COc1ccc(CCNc2nc(N3CCOCC3)nc(N3CCOCC3)n2)cc1OC`, the caspase activation in assay [1] is 0.077% (inactive).

As to `C/C(=N\Nc1nc(N2CCCCC2)nc(N2CCCCC2)n1)c1ccc(F)cc1`, the caspase activation in assay [1] is 0.551% (inactive).

For `Cc1ccc(Sc2c(Sc3ccc(C)cc3)c3ccccc3n(C)c2=O)cc1`, the caspase activation in assay [1] is -0.308% (inactive).

For `COCCn1c(=O)c([N+](=O)[O-])c(Sc2ccc(C)cc2)c2ccccc21`, the AC10 in assay [2] was 15.5 µM.

Consider `CCn1c(=O)c(Sc2ccc(C)cc2)c(Sc2ccc(C)cc2)c2ccccc21`, for which the caspase activation in assay [1] was 2.86% (inactive).

For the molecule `O=c1[nH]c2ccccc2c(Cl)c1[N+](=O)[O-]`, the AC10 in assay [2] was 3.38 µM.

Values taken from PubChem BioAssay AID504409 (Broad Institute, 2011).
